From PubChem
The list is not random: actives were taken first. Their share in the collection is about 2.1%.
MEKK3 PB1 HTS: modulators of MEKK3-MEK5 PB1 binding, primary screen, biochemical, wildtype MEKK3, multiplex bead flow cytometry, Alexa488-MEK5; hit rate 1.4% among 290,000; bead-based flow cytometry, Alexa488-MEK5 binding to MEKK3; actives lie on both sides; 0 = blocked by unlabeled MEK5, 100 = vehicle; binding response (% of control), % at 10 µM; AID 1529, 2009;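 active = binding response more than 3 SD above or below the average of its plate-row segment, actives on both sides; inconclusive = wells at one plate position flagged as instrument error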;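 note: Alexa488 bead fluorescence after subtracting the streptavidin-only scavenger bead signal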
GSK3A inh: blockers of GSK3A enzyme activity – biochemical, luminescence, cell-free homogeneous, HTS, primary screen; Glycogen synthase kinase-3 alpha (Homo sapiens), P49840; GSK-3 alpha kinase, ADP-Glo luminescence, 60 min; inhibition, % at 10 µM; hit rate 0.1% among 320,000;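 active = more than half of replicates show inhibition above 20%; inconclusive = some but at most half of replicates above 20% inhibition; inactive = no replicate shows inhibition above 20%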;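 note: GST-tagged GSK-3 alpha with peptide substrate and 25 µM ATP; 0% = DMSO neutral wells and 100% = GW8510 positive control wells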
STK33 kinase inh: inhibitors of purified STK33 kinase, primary screen, biochemical, ADP-Glo luminescence, homogeneous, cell-free. Serine/threonine-protein kinase 33 (Homo sapiens), Q9BYT3. MBP phosphorylation. inhibition, % at 10 µM. hit rate 0.073% among 320,000. AID 2661, 2010;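 active = inhibition at or above 25%, using the most active replicate where run in duplicate; inactive = inhibition below 25%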
Target sequence (Q9BYT3 whole entry, looked up): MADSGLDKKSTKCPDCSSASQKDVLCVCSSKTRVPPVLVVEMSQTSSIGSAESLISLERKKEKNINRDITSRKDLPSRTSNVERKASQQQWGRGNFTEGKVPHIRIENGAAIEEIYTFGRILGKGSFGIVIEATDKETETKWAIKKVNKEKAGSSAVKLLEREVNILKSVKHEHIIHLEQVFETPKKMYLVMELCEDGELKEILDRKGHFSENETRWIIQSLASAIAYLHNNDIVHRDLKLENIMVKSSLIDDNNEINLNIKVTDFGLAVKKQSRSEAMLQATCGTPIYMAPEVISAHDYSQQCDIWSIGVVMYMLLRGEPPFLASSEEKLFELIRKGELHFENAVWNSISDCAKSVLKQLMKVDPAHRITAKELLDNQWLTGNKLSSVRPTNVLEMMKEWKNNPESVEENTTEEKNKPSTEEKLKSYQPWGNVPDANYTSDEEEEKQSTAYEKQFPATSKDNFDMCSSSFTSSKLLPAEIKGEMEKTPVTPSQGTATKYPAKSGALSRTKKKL
MEKK2 WT-MEK5: modulators of MEK5 binding to wildtype MEKK2, primary screen, biochemical, multiplex bead flow cytometry, Alexa488-MEK5 | Mitogen-activated protein kinase kinase kinase 2 (Homo sapiens), Q9Y2U5 | Alexa488-MEK5 binding to MEKK2 WT; actives lie on both sides | binding response (% of control), % at 10 µM | hit rate 1.1% among 290,000 | AID 1531, 2009; in the data active = binding response below about 67% or above about 130%; inconclusive = no clear call, values can overlap the other calls; inactive = in between
MEKK2mut PB1 HTS: MEK5 binding signal on mutant MEKK2 PB1, primary screen, biochemical, multiplex bead flow cytometry, Alexa488-MEK5 | Alexa488-MEK5 binding to MEKK2 mutant | percent response, % at 10 µM | hit rate 0.35% among 290,000 | AID 1530, 2009; in the data active = percent response above about 24%, passing the limit was not always enough
GSK3B inh: human GSK3beta kinase inhibitors, primary screen, biochemical, cell-free homogeneous, HTS | GST-GSK3beta kinase, ADP-Glo luminescence, 60 min; stronger effect = lower value | hit rate 0.038% among 300,000 | activity score (negative = inhibition), % at 10 µM | AID 2097, 2009;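 active = more than half of replicate wells score below -50%, meaning over 50% inhibition versus plate controls; inconclusive = some replicates but at most half score below -50%; inactive = no replicate scores below -50%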;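 note: 0% = median DMSO wells and -100% = median GW8510 positive control wells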
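Assay system: GST-tagged human GSK3beta kinase, cell-free; Input: 1.6 ng GSK3beta; Medium: Tris/MgCl2 kinase buffer; Timing: 60 min enzyme reaction, room temperature; Signal: ADP-Glo luminescence quantifying ADP generated by kinase; Evaluation: score relative to plate controls; Benchmarks: DMSO neutral wells and GW8510 at 20 µM as positive.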
* hit, by the source's call; ? = inconclusive; nt = no result shown; [ ] = remark or other dose.

SMILES	MEKK3 PB1 HTS	GSK3A inh	STK33 kinase inh	MEKK2 WT-MEK5	MEKK2mut PB1 HTS	GSK3B inh
CN(C)CCCN(C(=O)c1ccc(C(=O)c2ccccc2)cc1)c1nc2c(F)cccc2s1	108	0	-2	143*	13	-25
CC1CCCCN1S(=O)(=O)c1ccc2[nH]c(=O)cc(C(=O)NCCCN3CCCCCC3)c2c1 (stereo not given)	103	-1	-1	143*	20	-2
Cc1occc1C(=O)N/N=C/c1ccc(N(C)C)cc1	100	30	29*	103	6	-27
Cc1ccsc1C(=O)NNC(=O)COc1ccccc1Cl	nt	-4	0	nt	nt	0
O=S1(=O)CC(O)C(Nc2ccccc2)C1 (stereo not given)	99	-4	-2	102	1	-1
CCS(=O)(=O)Nc1cccc(C2=NN(S(=O)(=O)CC)C(c3cccs3)C2)c1 (stereo not given)	17*[inhibitor]	-3	-1	nt	32*	-1
Fc1cccc(/C=N/Nc2cc(N3CCOCC3)ncn2)c1	96	1	0	103	3	3
CS(=O)(=O)Nc1cccc(C2=NN(S(=O)(=O)c3ccc(F)cc3)C(c3cccs3)C2)c1 (stereo not given)	103	-2	0	7.0*	6	2
COc1ccc(S(=O)(=O)NCCc2c[nH]c3ccc(Cl)cc23)cc1	104	-1	-1	108	7	-1
CCCCS(=O)(=O)N1CCCC(C(=O)NCC2CCCO2)C1 (stereo not given)	98	nt	nt	98	2	-20
Nc1nc(NCCO)nc(N2CCCCCC2)c1[N+](=O)[O-]	102	54*	2	102	7	-17
Cc1nn(C)c(C)c1CNC(=O)Nc1cccc(Cl)c1C	98	-1	-3	93	-13	0
O=C(Nc1ncc([N+](=O)[O-])s1)C1CCN(S(=O)(=O)c2cnc[nH]2)CC1	109	51*	-1	108	7	-2
CCC(=O)N1N=C(c2cccs2)CC1c1ccco1 (stereo not given)	103	2	1	13*	1	4
COC(=O)c1c(NC(=O)c2ccccc2)sc2c1CC(C)(C)NC2(C)C	103	-1	-3	121	15	-2
O=C(/C=C1\NC2(CCCC2)Cc2ccccc21)C(=O)N/N=C/c1ccccc1O	174*	7	5	102	0	-3
Cc1ccc(-c2csc(NC(=O)CSc3nc4ccccc4c(=O)n3CCCN(C)C)n2)cc1	107	-2	0	207*	67*	6
c1cc2[nH]snc2c2nc(C3CC3)nc12	103	54*	20	103	-1	-3
O=C(CSc1ccc2nnc(-c3ccccn3)n2n1)Nc1ccccc1C(F)(F)F	96	-1	2	97	0	-5
Cc1nc2nc(SCC(=O)NCCCN3CCCCCC3)nn2c(C)c1Cc1ccccc1Cl	104	7	-1	130	16	-3
COc1cc(/C=C/c2noc(-c3ccccc3O)n2)cc(OC)c1OC	109	-1	-1	95	-2	2
COc1ccc(S(=O)(=O)N2CCOC2CNC(=O)C(=O)NCc2ccc(F)cc2)cc1OC (stereo not given)	103	-1	-1	103	5	1
COc1cc(C2C(C#N)=C(N)Oc3n[nH]c(-c4cccnc4)c32)cc(Br)c1O (stereo not given)	88	53*	0	90	-1	-34
Cn1c(=O)n(C)c2cc(NC(=O)CCc3ccccc3)c(Br)cc21	111	-1	0	109	3	nt
O=C(NNS(=O)(=O)c1ccccc1)c1cccs1	104	nt	nt	104	18	4
SMILES	MEKK3 PB1 HTS	GSK3A inh	STK33 kinase inh	MEKK2 WT-MEK5	MEKK2mut PB1 HTS	GSK3B inh
CCOc1ccc(NC(=O)C(CC)n2nc(C)c3c(C)n(-c4ccccc4)nc3c2=O)cc1 (stereo not given)	100	0	-1	99	-2	-2
COc1ccc2occ(C(=O)c3cccs3)c2c1	110	59*	4	107	7	-41
CCN1/C(=C/C(C)=O)Sc2ccc(OC)cc21	102	56*	9	99	1	-3
Cc1ccccc1OCC(=O)NCCCNC(=O)c1ccccn1	102	0	2	102	3	1
CC(C)C(NC(=O)C12CC3CC(CC(C3)C1)C2)C(=O)N/N=C/C1=C(N2CCOCC2)C(=C\c2ccc([N+](=O)[O-])cc2)/CC1 (stereo not given)	96	0	-1	-2.0*	3	5
CN1CCN(c2cc(N3CCN(C(=O)c4ccco4)CC3)c3c4c(onc24)-c2ccccc2C3=O)CC1	84	4	3	89	5	-3
c1ccc(C2(Cn3ccc4ccccc43)OCCO2)cc1	95	-2	-1	12*	3	3
Nc1nc(NCCCN2CCOCC2)nc(Nc2cccc(Cl)c2)c1[N+](=O)[O-]	75	78*	2	107	-8	-77*
CCCN(CCC)CCCNC(=O)C1CCC(CNS(=O)(=O)c2cccc3nsnc23)CC1 (stereo not given)	100	-1	-2	110	3	1
COc1ccc(NC(=S)N2CCN(C(=O)C3CCCO3)CC2)cc1 (stereo not given)	103	2	0	104	-2	3
O=C(O)c1ccc2c(=O)n3c(nc2c1)/C(=C/c1cccc(Cl)c1Cl)CC3	98	16	1	101	1	-2
COc1ccc(C(OCC(O)CNCCc2ccccc2)c2ccc(OC)cc2)cc1 (stereo not given)	99	2	0	151*	6	-4
COc1cccc(NC(=O)CN(C)C(=O)c2ccc(OCc3ccccc3)c(OC)c2)c1	nt	-3	0	nt	nt	4
Cc1ccc(S(=O)(=O)CCSc2n[nH]c(=O)n2-c2ccc3c(c2)OCCO3)cc1	103	77*	1	103	11	-29
CC1CCCCN1CC(O)COc1ccc(OCC(O)CN2CCCCC2C)cc1 (stereo not given)	92	0	-1	103	3	0
COc1ccc(-c2nn(-c3ccccc3)cc2/C=C/C(=O)OCC(=O)Nc2ccc(C#N)cc2)cc1	96	1	1	106	-1	-7
S=C(NCc1ccccc1)Nc1ccc2cn[nH]c2c1	105	23	26*	100	-1	-18
